Data: ChEMBL document CHEMBL3414449, “DUPA conjugation of a cytotoxic indenoisoquinoline topoisomerase I inhibitor for selective prostate cancer cell targeting” (J Med Chem, 2015)
The source made the active and inactive calls. The calls are words filed in the database; no cut-off is given here.

Legend:
[1] = target: Glutamate carboxypeptidase 2 (Homo sapiens, UniProt Q04609); assay: Inhibition of PSMA (unknown origin)
CWR22R [2] = assay: Cytotoxicity against human 22Rv1 cells after 2 hrs by [3H]thymidine incorporation assay; type: functional, cell-based
Outline: (§1)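 22RV1 cells seeded at 50 000/well and grown to monolayer over 24–48 h. Drug pulse in fresh medium at 37 °C for 2 h or 24 h, then washed and chased 66 h. Labelled with 3H-thymidine (1 mCi/mL) for 4 h, TCA-precipitated, NaOH-solubilized and scintillation counted. IC50 from % incorporation vs log concentration.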

Mus musculus [3] = assay: Toxicity in human 22Rv1 cells xenografted nu/nu mouse assessed as induction of mouse death at 2 umol/kg, ip administered as single dose on alternative days, 3 days/week for 3 weeks; type: organism-based, CWR22R; details: in vivo
Outline: (§2)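 Male nu/nu mice, 5–6 weeks old, given 2 × 10^6 22RV1 cells in 20% HC Matrigel in the right shoulder. Dosing began at tumor ~100 mm3, 5 mice/group, ip in sterile saline (100 μL). Tumors measured by caliper every 2–3 days, volume = 0.5 × L × W2. Body weight recorded at each dosing. Live mice counted per dose. Untreated controls got saline.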

Mus musculus [4] = assay: Toxicity in human 22Rv1 cells xenografted nu/nu mouse at 2 umol/kg, ip administered as single dose on alternative days, 3 days/week for 3 weeks; type: organism-based, CWR22R; details: in vivo; outline: as §2
CWR22R [5] = assay: Antitumor activity against human 22Rv1 cells xenografted in nu/nu mouse assessed as regression of tumor growth at 2 umol/kg, ip administered as single dose on alternative days, 3 days/week for 3 weeks; type: functional, organism-based; outline: as §2
Mus musculus [6] = assay: Toxicity in human 22Rv1 cells xenografted nu/nu mouse assessed as effect on body weight at 2 umol/kg, ip administered as single dose on alternative days, 3 days/week for 3 weeks; type: organism-based, CWR22R; details: in vivo; outline: as §2
CWR22R [7] = assay: Antitumor activity against human 22Rv1 cells xenografted in nu/nu mouse assessed as reduction in tumor mass at 2 umol/kg, ip administered as single dose on alternative days, 3 days/week for 3 weeks by hematoxylin and eosin staining; type: functional, organism-based
CWR22R [8] = assay: Cytotoxicity against human 22Rv1 cells after 24 hrs by [3H]thymidine incorporation assay; type: functional, cell-based; outline: as §1
CWR22R [9] = assay: Antitumor activity against human 22Rv1 cells xenografted in nu/nu mouse assessed as regression of tumor growth at 2 umol/kg, ip administered as single dose on alternative days, 3 days/week for 3 weeks co-administered with 100 fold excess dose of DUPA-Aoc-Phe-Phe-Dap-Asp-Cys reagent; type: functional, organism-based; outline: as §2

Chain of Glutamate carboxypeptidase 2 (Q04609 whole entry): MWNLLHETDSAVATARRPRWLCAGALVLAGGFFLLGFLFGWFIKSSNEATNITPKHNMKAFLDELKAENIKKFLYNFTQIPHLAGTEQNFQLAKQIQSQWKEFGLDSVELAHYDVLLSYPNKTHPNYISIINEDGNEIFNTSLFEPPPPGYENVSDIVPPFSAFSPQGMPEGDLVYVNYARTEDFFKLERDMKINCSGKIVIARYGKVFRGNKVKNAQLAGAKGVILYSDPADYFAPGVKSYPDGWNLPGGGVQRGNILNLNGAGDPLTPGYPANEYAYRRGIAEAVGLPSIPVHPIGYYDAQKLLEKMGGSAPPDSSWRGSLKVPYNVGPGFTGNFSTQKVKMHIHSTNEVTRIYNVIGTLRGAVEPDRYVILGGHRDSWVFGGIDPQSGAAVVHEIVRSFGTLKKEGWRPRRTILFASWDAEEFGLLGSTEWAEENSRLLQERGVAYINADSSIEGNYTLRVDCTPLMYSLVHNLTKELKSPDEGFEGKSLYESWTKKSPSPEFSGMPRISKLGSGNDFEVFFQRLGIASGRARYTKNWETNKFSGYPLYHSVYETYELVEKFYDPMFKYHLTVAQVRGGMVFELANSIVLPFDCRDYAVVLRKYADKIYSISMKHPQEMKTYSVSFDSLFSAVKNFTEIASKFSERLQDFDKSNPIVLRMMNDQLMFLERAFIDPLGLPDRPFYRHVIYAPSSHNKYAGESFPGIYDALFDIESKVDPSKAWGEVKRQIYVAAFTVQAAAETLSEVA

SMILES	IC50 [1] [nM]	IC50 (CWR22R [2]; Homo sapiens, 22Rv1, read-out: IC50) [nM]	Activity (Mus musculus [3])	Activity (Mus musculus [4])	Activity (CWR22R [5])	Activity (Mus musculus [6])	Activity (CWR22R [7])	IC50 (CWR22R [2]; cwr22r)	IC50 (CWR22R [8]) [nM]	Activity (CWR22R [9])
O=C(O)CC[C@H](NC(=O)N[C@@H](CCC(=O)O)C(=O)O)C(=O)O	47									
COc1cc2c(cc1O)C(=O)c1c-2n(CCCN2CCOCC2)c(=O)c2cc(OC)c(OC)cc12		2	Toxic	Toxic	Active	Non-toxic				
COc1cc2c3c(n(CCCN4CCOCC4)c(=O)c2cc1OC)-c1cc(OC)c(OC(=O)OCCSSC[C@H](NC(=O)[C@H](CC(=O)O)NC(=O)[C@@H](N)CNC(=O)[C@H](Cc2ccccc2)NC(=O)[C@H](Cc2ccccc2)NC(=O)CCCCCCCNC(=O)CC[C@H](NC(=O)N[C@@H](CCC(=O)O)C(=O)O)C(=O)O)C(=O)O)cc1C3=O			Non-toxic	Non-toxic	Active	Non-toxic	Active	Not Active	11.4	inactive
